# Legend:
# Cannabinoid receptor 2 [1] = molecular target: Cannabinoid receptor 2 (Homo sapiens, UniProt P34972); assay: Displacement of [3H]CP55940 from human CB2 receptor expressed in HEK293 cells; assay type: cell-based
# Cannabinoid receptor 2 [2] = molecular target: Cannabinoid receptor 2 (Mus musculus, UniProt P47936); assay: Displacement of [3H]CP55940 from mouse spleen CB2 receptor; assay type: tissue-based
# Cannabinoid receptor 1 = Cannabinoid receptor 1 (Rattus norvegicus, UniProt P20272); assay: Displacement of [3H]CP55940 from rat brain CB1 receptor
# Chain of Cannabinoid receptor 1 (P20272 whole entry): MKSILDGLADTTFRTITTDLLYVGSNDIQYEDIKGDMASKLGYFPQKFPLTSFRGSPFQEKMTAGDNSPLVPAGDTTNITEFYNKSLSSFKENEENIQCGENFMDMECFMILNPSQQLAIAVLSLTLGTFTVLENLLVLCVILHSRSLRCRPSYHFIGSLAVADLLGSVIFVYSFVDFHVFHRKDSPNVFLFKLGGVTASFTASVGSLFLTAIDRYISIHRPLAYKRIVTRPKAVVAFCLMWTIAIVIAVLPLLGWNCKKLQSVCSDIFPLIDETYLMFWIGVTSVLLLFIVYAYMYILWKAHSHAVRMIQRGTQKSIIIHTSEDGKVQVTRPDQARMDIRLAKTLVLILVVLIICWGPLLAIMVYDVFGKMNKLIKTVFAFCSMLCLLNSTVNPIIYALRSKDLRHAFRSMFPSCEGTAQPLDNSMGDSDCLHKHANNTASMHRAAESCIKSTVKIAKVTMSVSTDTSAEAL
# Rattus norvegicus [3] = assay: Antinociceptive activity in sc dosed Sprague-Dawley rat assessed as thermal-stimulus induced tail flick latency after 120 mins; assay type: functional; details: 2 h
# Procedure, shortened: (§1)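 Female Sprague-Dawley rats (200–350 g, n=5-6/group), tested repeatedly with ≥3 days between sessions. Drug given s.c. (1.0 ml/kg) in 20% ethanol/20% alkamuls/60% saline diluted with saline; morphine in saline. Lamp set for 2–3 sec baseline, 6.0 sec cut-off; two baselines at 10 min intervals; latency read at 30, 60, 120, 180, 360 min. Expressed as %MPE.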
# Rattus norvegicus [4] = assay: Antinociceptive activity in Sprague-Dawley rat assessed as reduction in heat-induced tail flick latency at 0.1 mg/kg, sc after 120 mins; assay type: functional; set-up: scale not given: the % may be the effect or the level left; details: route subcutaneous; procedure, shortened: as §1
# Rattus norvegicus [5] = species: Rattus norvegicus; assay: Antinociceptive activity in Sprague-Dawley rat assessed as reduction in heat-induced tail flick latency; assay type: functional; set-up: scale not given: the % may be the effect or the level left; procedure, shortened: as §1
# Chain of Cannabinoid receptor 2 (Homo sapiens, UniProt P34972) (P34972 whole entry): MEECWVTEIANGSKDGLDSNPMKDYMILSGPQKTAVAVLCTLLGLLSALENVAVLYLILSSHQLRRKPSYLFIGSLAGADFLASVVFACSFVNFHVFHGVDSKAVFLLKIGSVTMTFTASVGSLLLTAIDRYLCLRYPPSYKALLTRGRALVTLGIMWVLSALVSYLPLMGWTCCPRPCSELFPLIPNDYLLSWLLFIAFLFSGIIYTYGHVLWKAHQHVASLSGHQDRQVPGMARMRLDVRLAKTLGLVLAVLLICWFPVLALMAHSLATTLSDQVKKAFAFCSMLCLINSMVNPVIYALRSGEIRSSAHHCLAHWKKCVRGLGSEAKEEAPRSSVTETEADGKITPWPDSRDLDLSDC
# Chain of Cannabinoid receptor 2 (Mus musculus, UniProt P47936) (P47936 whole entry): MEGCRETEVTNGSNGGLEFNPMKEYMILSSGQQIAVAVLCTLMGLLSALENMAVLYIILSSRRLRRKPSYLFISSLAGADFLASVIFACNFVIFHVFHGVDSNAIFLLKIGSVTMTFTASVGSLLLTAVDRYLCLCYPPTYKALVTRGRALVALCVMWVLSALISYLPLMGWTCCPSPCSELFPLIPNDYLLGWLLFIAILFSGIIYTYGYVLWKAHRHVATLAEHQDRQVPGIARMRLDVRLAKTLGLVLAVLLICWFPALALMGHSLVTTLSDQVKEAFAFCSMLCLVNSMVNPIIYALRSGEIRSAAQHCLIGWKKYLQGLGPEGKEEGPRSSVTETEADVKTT
SMILES,Ki (Cannabinoid receptor 2 [1]),Ki (Cannabinoid receptor 2 [2]),Ki (Cannabinoid receptor 1),ED50 (Rattus norvegicus [3]),Activity (Rattus norvegicus [4]),Activity (Rattus norvegicus [5])
CCCCCCC1(c2cc(O)c3c(c2)OC(C)(C)[C@@H]2CCC(=O)C[C@@H]32)CCC1,11.9 nM,13.7 nM,0.84 nM,–,–,–
CC1(C)Oc2cc(C3(CCCCBr)CCCC3)cc(O)c2[C@@H]2CC(=O)CC[C@H]21,–,13.9 nM,13.1 nM,–,–,–
CC1(C)Oc2cc(C3(CCCCCBr)CCC3)cc(O)c2[C@@H]2C[C@H](O)CC[C@H]21,–,–,1.37 nM,–,–,–
CC1(C)Oc2cc(C3(CCCCCCBr)CCCC3)cc(O)c2[C@@H]2CC(=O)CC[C@H]21,3.02 nM,1.6 nM,4.96 nM,–,–,–
CCCCCCC1(c2cc(O)c3c(c2)OC(C)(C)[C@@H]2CCC(=O)C[C@@H]32)CCCC1,3.34 nM,0.97 nM,1.76 nM,–,–,–
CC1(C)Oc2cc(C3(CCCCCBr)CCCC3)cc(O)c2[C@@H]2CC(=O)CC[C@H]21,1.32 nM,2.59 nM,1.03 nM,–,–,–
CCCC/C=C\C1(c2cc(O)c3c(c2)OC(C)(C)[C@@H]2CCC(=O)C[C@@H]32)CCCC1,7.02 nM,5.25 nM,1.23 nM,–,–,–
CCCCCCC1(c2cc(O)c3c(c2)OC(C)(C)[C@@H]2CC[C@@H](O)C[C@@H]32)CCC1,5.13 nM,4.21 nM,0.16 nM,0.026 mg/kg,–,–
CCCCCCC(C)(C)c1cc(O)c2c(c1)OC(C)(C)[C@@H]1CCC(=O)C[C@@H]21 [NABILONE],–,1.8 nM,2.2 nM,–,–,–
CC1(C)Oc2cc(C3(CCCCCBr)CCC3)cc(O)c2[C@@H]2CC(=O)CC[C@H]21,5.88 nM,7.56 nM,2.33 nM,–,–,–
CC1(C)Oc2cc(C3(CCCCC#N)CCCC3)cc(O)c2[C@@H]2CC(=O)CC[C@H]21,–,2.78 nM,3.14 nM,–,–,–
CC1(C)Oc2cc(C3(CCCCCBr)CCC3)cc(O)c2[C@@H]2C[C@@H](O)CC[C@H]21,–,–,1.5 nM,–,–,–
Cc1c(C(=O)NN2CCCCC2)nn(-c2ccc(Cl)cc2Cl)c1-c1ccc(Cl)cc1 [RIMONABANT],–,–,–,–,85.4%,48%
CCCCCc1cc(O)c2c(c1)OC(C)(C)[C@@H]1CCC(=O)C[C@@H]21,–,265 nM,333 nM,–,–,–
CCCCCCC1(c2cc(O)c3c(c2)OC(C)(C)[C@@H]2CCC(=O)C[C@@H]32)SCCS1,32.6 nM,42.3 nM,6.57 nM,–,–,–
CCCC/C=C\C1(c2cc(O)c3c(c2)OC(C)(C)[C@@H]2CCC(=O)C[C@@H]32)CCC1,15.1 nM,12 nM,1.13 nM,–,–,–

# From ChEMBL document CHEMBL1255228 (J Med Chem, 2010)
